In ChEMBL document CHEMBL4385592, “4-Imidazo[2,1-b]thiazole-1,4-DHPs and neuroprotection: preliminary study in hits searching” (Eur J Med Chem, 2019):

What was measured:
[1] = molecular target: T1, Voltage-gated L-type calcium channel (Rattus norvegicus, UniProt P22002+Q02485+P27732); test: (§1) Inhibition of voltage-dependent L-type calcium channel in Wistar rat brain slices assessed as protection against oxygen glucose deprivation/reperfusion-induced injury by measuring recovery of edema formation at 20 uM administered at onset of reperfusion period measured after 90 mins relative to control; parameters: scale not given: the % may be the effect or the level left; details: 1.5 h
[2] = system: Aorta; test: Inhibition of calcium-induced contraction in K+-depolarized guinea pig aortic strips at 10^-4 M relative to control; type: tissue-based; details: Cavia porcellus
[3] = Selectivity ratio of EC50 for negative chronotropic activity in guinea pig spontaneously beating right atrium to EC50 for negative inotropic activity in guinea pig left atrium; type: ADME, tissue-based, Cavia porcellus
[4] = molecular target: T2, Voltage-gated L-type calcium channel (Homo sapiens, UniProt Q13936+Q13698+Q01668+O60840); test: Inhibition of voltage-dependent L-type calcium channel in human SH-SY5Y cells assessed as protection against glutamate-induced excitotoxicity by measuring recovery of cell viability at 20 uM measured after 24 hrs by alamar blue-based fluorescence method relative to control
[5] = system: Right cardiac atrium; test: Negative chronotropic activity in guinea pig spontaneously beating right atrium assessed as decrease in atrial rate; type: tissue-based; details: Cavia porcellus
[6] = system: Left cardiac atrium; test: Negative inotropic activity in guinea pig left atrium assessed as decrease in developed tension at 0.001 to 100 uM relative to control; type: ADME, tissue-based; details: Cavia porcellus
[7] = system: Left cardiac atrium; test: Negative inotropic activity in guinea pig left atrium assessed as decrease in developed tension at 5 x 10^-7 M relative to control; type: ADME, tissue-based, Cavia porcellus; parameters: scale not given: the % may be the effect or the level left; details: 0.5 µM
[8] = molecular target: T2, Voltage-gated L-type calcium channel; test: Inhibition of voltage-dependent L-type calcium channel in human SH-SY5Y cells assessed as protection against glutamate-induced excitotoxicity by measuring recovery of cell viability at 1 uM measured after 24 hrs by alamar blue-based fluorescence method relative to control
[9] = molecular target: T2, Voltage-gated L-type calcium channel; test: (§2) Inhibition of voltage-dependent L-type calcium channel in human U373MG cells assessed as protection against oxygen glucose deprivation/reperfusion-induced injury by measuring recovery of cell viability at 1 uM administered at onset of reperfusion period measured after 16 hrs by alamar blue assay relative to control; type: cell-based
Outline: (§3)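 U-373 MG astrocytoma cells seeded at 30000 cells/ml and grown 24 or 48 h (37 °C/5% CO2). OGD: 24 h at 37 °C in glucose-free DMEM pre-bubbled with 95% N2/5% CO2, in a sealed nitrogen-flushed chamber. Then 16 h reperfusion in normal medium; compounds added at reperfusion, diluted from DMSO stock (DMSO ≤0.1%). Viability by alamarBlue, 4 h at 37 °C, fluorescence ex 530–560/em 590 nm. Expressed as % recovery from injury, mean ± S.E. of ≥3 experiments in sixuplicate.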

[10] = system: Right cardiac atrium; test: Negative chronotropic activity in guinea pig spontaneously beating right atrium assessed as decrease in atrial rate at 10^-6 M relative to control; type: ADME, tissue-based, Cavia porcellus; parameters: scale not given: the % may be the effect or the level left; details: 1 µM
[11] = molecular target: T1, Voltage-gated L-type calcium channel; test: as §1, with “LDH release” for “edema formation”, “mins by spectrophotometric assay” for “mins”; parameters: scale not given: the % may be the effect or the level left; details: 1.5 h
[12] = molecular target: T2, Voltage-gated L-type calcium channel; test: as §2, with “at 20” for “at 1”; type: cell-based; outline: as §3
[13] = system: Left cardiac atrium; test: Negative inotropic activity in guinea pig left atrium assessed as decrease in developed tension at 5 x 10^-6 M relative to control; type: ADME, tissue-based, Cavia porcellus; parameters: scale not given: the % may be the effect or the level left; details: 5 µM
[14] = system: Right cardiac atrium; test: Negative chronotropic activity in guinea pig spontaneously beating right atrium assessed as decrease in atrial rate at 5 x 10^-6 M relative to control; type: ADME, tissue-based, Cavia porcellus; parameters: scale not given: the % may be the effect or the level left; details: 5 µM
[15] = system: Right cardiac atrium; test: Negative chronotropic activity in guinea pig spontaneously beating right atrium assessed as decrease in atrial rate at 10^-7 M relative to control; type: ADME, tissue-based, Cavia porcellus; parameters: scale not given: the % may be the effect or the level left; details: 0.1 µM
[16] = system: Aorta; test: Inhibition of calcium-induced contraction in K+-depolarized guinea pig aortic strips at 5 x 10^-6 M relative to control; type: tissue-based; details: Cavia porcellus
[17] = system: Left cardiac atrium; test: Negative inotropic activity in guinea pig left atrium assessed as decrease in developed tension at 5 x 10^-5 M relative to control; type: ADME, tissue-based, Cavia porcellus; parameters: scale not given: the % may be the effect or the level left; details: 50 µM
[18] = system: Left cardiac atrium (Cavia porcellus); test: Negative inotropic activity in guinea pig left atrium assessed as decrease in developed tension
[19] = system: Right cardiac atrium; test: Negative chronotropic activity in guinea pig spontaneously beating right atrium assessed as decrease in atrial rate at 5 x 10^-7 M relative to control; type: ADME, tissue-based, Cavia porcellus; parameters: scale not given: the % may be the effect or the level left; details: 0.5 µM
[20] = system: Left cardiac atrium; test: Negative inotropic activity in guinea pig left atrium assessed as decrease in developed tension at 10^-4 M relative to control; type: ADME, tissue-based, Cavia porcellus; parameters: scale not given: the % may be the effect or the level left; details: 100 µM
[21] = system: Right cardiac atrium; test: Negative inotropic activity in guinea pig right atrium assessed as decrease in developed tension at 10^-7 M relative to control; type: ADME, tissue-based, Cavia porcellus; parameters: scale not given: the % may be the effect or the level left; details: 0.1 µM
[22] = system: Right cardiac atrium; test: Negative inotropic activity in guinea pig right atrium assessed as decrease in developed tension at 5 x 10^-5 M relative to control; type: ADME, tissue-based, Cavia porcellus; parameters: scale not given: the % may be the effect or the level left; details: 50 µM
[23] = system: Right cardiac atrium; test: Negative chronotropic activity in guinea pig spontaneously beating right atrium assessed as decrease in atrial rate at 10^-5 M relative to control; type: ADME, tissue-based, Cavia porcellus; parameters: scale not given: the % may be the effect or the level left; details: 10 µM
[24] = system: Aorta; test: Inhibition of calcium-induced contraction in K+-depolarized guinea pig aortic strips at 10^-5 M relative to control; type: tissue-based; details: Cavia porcellus
[25] = system: Left cardiac atrium; test: Negative inotropic activity in guinea pig left atrium assessed as decrease in developed tension at 10^-5 M relative to control; parameters: scale not given: the % may be the effect or the level left; details: 10 µM
[26] = system: Right cardiac atrium; test: Negative chronotropic activity in guinea pig right atrium assessed as decrease in atrial rate at 5 x 10^-6 M relative to control; parameters: scale not given: the % may be the effect or the level left; details: 5 µM
[27] = system: Aorta; test: Inhibition of calcium-induced contraction in K+-depolarized guinea pig aortic strips at 10^-7 M relative to control; type: tissue-based; details: Cavia porcellus
[28] = system: Aorta; test: Inhibition of calcium-induced contraction in K+-depolarized guinea pig aortic strips; type: ADME, tissue-based; details: Cavia porcellus
[29] = system: Right cardiac atrium; test: Negative chronotropic activity in guinea pig spontaneously beating right atrium assessed as decrease in atrial rate at 10^-4 M relative to control; type: ADME, tissue-based, Cavia porcellus; parameters: scale not given: the % may be the effect or the level left; details: 100 µM
[30] = system: Right cardiac atrium; test: Negative inotropic activity in guinea pig right atrium assessed as decrease in developed tension at 10^-4 M relative to control; type: ADME, tissue-based, Cavia porcellus; parameters: scale not given: the % may be the effect or the level left; details: 100 µM
[31] = system: Right cardiac atrium; test: Negative inotropic activity in guinea pig right atrium assessed as decrease in developed tension at 10^-5 M relative to control; type: ADME, tissue-based, Cavia porcellus; parameters: scale not given: the % may be the effect or the level left; details: 10 µM
[32] = system: Right cardiac atrium; test: Negative chronotropic activity in guinea pig spontaneously beating right atrium assessed as decrease in atrial rate at 5 x 10^-5 M relative to control; type: tissue-based, Cavia porcellus; parameters: scale not given: the % may be the effect or the level left; details: 50 µM

| EC50 [5] | EC50 [6] | EC50 [18] | SMILES | Activity [1] | inhibition at 100 µM [2] | Ratio EC50 [3] | Activity [4] | Activity [8] | Activity [9] | Activity [11] | Activity [12] | further results |
| --- | --- | --- | --- | --- | --- | --- | --- | --- | --- | --- | --- | --- |
| 100 nM | 21 nM |  | CCOC(=O)C1=C(C)NC(C)=C(C(=O)OCC)C1c1c(-c2ccc(F)c(F)c2)nc2sccn12 | 80.5% | 14% | < 10 | 50.7% | 37.4% | < 5% | 20.5% | < 5% | Activity [7]: 83%; Activity [10]: 77% |
| 1670 nM | 300 nM |  | COC(=O)C1=C(C)NC(C)=C(C(=O)OC)C1c1c(-c2cc(Br)c(OC)cc2OC)nc2sccn12 |  | 34% | 25 to 56 | < 5% | < 5% | < 5% |  | < 5% | Activity [13]: 63%; Activity [14]: 74% |
| 4.3 nM | 1270 nM |  | CCOC(=O)C1=C(C)NC(C)=C(C(=O)OCC)C1c1c(-c2ccc(Br)c([N+](=O)[O-])c2)nc2sccn12 | < 5% |  |  | 59.2% | < 5% | < 5% | < 5% | 32.4% | Activity [15]: 90%; inhibition at 5 µM [16]: 41%; Activity [17]: 53% |
|  | 97 nM | 19 nM | CCOC(=O)C1=C(C)NC(C)=C(C(=O)OCC)C1c1c(-c2ccc(Cl)cc2)nc2sccn12 |  | 43% |  | 44.4% | 6.8% | < 5% |  | < 5% | Activity [19]: 38%; Activity [20]: 61%; Activity [21]: 79% |
|  | 93 nM | 1000 nM | CCOC(=O)C1=C(C)NC(C)=C(C(=O)OCC)C1c1c(-c2ccc(OC(F)(F)F)cc2)nc2sc(Br)cn12 |  |  |  | 49.8% | < 5% | 14.2% |  | 23.8% | Activity [22]: 85%; Activity [23]: 35%; inhibition at 10 µM [24]: 5%; Activity [25]: 62% |
|  | 24 nM | 77 nM | CCOC(=O)C1=C(C)NC(C)=C(C(=O)OCC)C1c1c(-c2ccc([N+](=O)[O-])cc2)nc2sc(F)cn12 | 76.4% | 13% |  | 51.1% | 28.8% | 22.2% | 23.3% | 28.5% | Activity [26]: 67%; Activity [23]: 20%; Activity [7]: 78% |
| 1650 nM | 64 nM |  | CCOC(=O)C1=C(C)NC(C)=C(C(=O)OCC)C1c1c(-c2ccc(F)cc2)nc2sccn12 | 89.4% |  | 25 to 56 | 59.3% | 42.6% | 36.6% | 72.4% | 43.6% | inhibition at 0.1 µM [27]: 6%; Activity [19]: 91%; Activity [13]: 79% |
| 1240 nM | 160 nM |  | CCOC(=O)C1=C(C)NC(C)=C(C(=O)OCC)C1c1c(-c2cc(F)c(F)cc2F)nc2sccn12 | < 5% | 62% | < 10 | 54.7% | < 5% | 7.4% | < 5% | 30.6% | IC50 [28]: 5570 nM; Activity [14]: 93%; Activity [25]: 78% |
| 120 nM | 26 nM |  | CCOC(=O)C1=C(C)NC(C)=C(C(=O)OCC)C1c1c(-c2cc(OC)ccc2OC)nc2sc(Br)cn12 | < 5% | 22% | < 10 | 57.6% | < 5% | < 5% | < 5% | 29.32% | Activity [13]: 69%; Activity [10]: 94% |
|  | 1370 nM | 2170 nM | CCOC(=O)C1=C(C)NC(C)=C(C(=O)OCC)C1c1c(-c2ccc([N+](=O)[O-])cc2)nc2sc(Cl)cn12 |  | 12% |  | < 5% | < 5% | 10.3% |  | 26.1% | Activity [29]: 25%; Activity [20]: 74%; Activity [30]: 79% |
|  | 81 nM | 220 nM | CCOC(=O)C1=C(C)NC(C)=C(C(=O)OCC)C1c1c(-c2cc([N+](=O)[O-])c(Cl)cc2Cl)nc2sc(Cl)cn12 |  | 17% |  | 40.7% | 40.8% | 16.5% |  | 15.4% | Activity [31]: 82%; Activity [32]: 37%; Activity [17]: 86% |

| SMILES | EC50 [5] | EC50 [6] | EC50 [18] | Activity [1] | inhibition at 100 µM [2] | Ratio EC50 [3] | Activity [4] | Activity [8] | Activity [9] | Activity [11] | Activity [12] | further results |
| --- | --- | --- | --- | --- | --- | --- | --- | --- | --- | --- | --- | --- |
| COC(=O)C1=C(C)NC(C)=C(C(=O)OC)C1c1ccccc1[N+](=O)[O-] [NIFEDIPINE] | 39 nM |  |  |  |  |  | 101.6% | 55% | 34.4% |  | 73.7% | Activity ([1]; Brain): 95.7%; Activity [15]: 85%; Activity ([11]; Brain): 72.3%; Activity ([25]; Left cardiac atrium): 97% |
